From ChEMBL document CHEMBL4813913, “In vitro identification of imidazo[1,2-a]pyrazine-based antileishmanial agents and evaluation of L. major casein kinase 1 inhibition” (Eur J Med Chem, 2021)

Assays:
[1] = Selectivity index, ratio of CC50 for human MRC5 cells to IC50 for amastigote stage of Leishmania donovani (MHOM/ET/67/HU3) infected in mouse RAW264.7 cells; type: toxicity, cell-based; settings: read-out: Ratio CC50/IC50
Procedure, shortened: (§1)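 Selectivity index is CC50 on RAW 264.7 or MRC-5 cells divided by IC50 on intracellular amastigotes.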

[2] = biological target: Dual specificity tyrosine-phosphorylation-regulated kinase 1A (Rattus norvegicus, UniProt Q63470); test: Inhibition of recombinant rat DYRK1A (1 to 499 ) expressed in bacterial expression system using KKISGRLSPIMTEQ as substrate in presence of ATP measured after 30 mins by ADP-Glo assay; settings: 0.5 h
[3] = biological target: Serine/threonine-protein kinase pim-1 (Homo sapiens, UniProt P11309); test: Inhibition of recombinant human PIM1 expressed in bacteria using histone H1 as substrate in presence of ATP measured after 30 mins by ADP-Glo assay; settings: 0.5 h
Sequence of Serine/threonine-protein kinase pim-1 (P11309 whole entry): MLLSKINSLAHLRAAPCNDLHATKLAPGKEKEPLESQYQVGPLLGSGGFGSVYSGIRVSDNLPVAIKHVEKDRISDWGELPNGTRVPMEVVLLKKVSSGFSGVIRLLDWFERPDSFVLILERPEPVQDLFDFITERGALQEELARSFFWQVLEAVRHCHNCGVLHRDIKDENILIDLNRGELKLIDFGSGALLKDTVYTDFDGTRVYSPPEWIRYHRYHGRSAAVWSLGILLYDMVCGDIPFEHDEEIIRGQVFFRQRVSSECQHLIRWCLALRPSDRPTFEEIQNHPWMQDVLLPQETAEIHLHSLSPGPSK

Aurora kinase B = Aurora kinase B (Homo sapiens, UniProt Q96GD4); test: Inhibition of recombinant human AURKB expressed in baculovirus infected Sf9 cells using MBP as substrate in presence of ATP measured after 30 mins by ADP-Glo assay; settings: sf9, 0.5 h
Sequence of Aurora kinase B (Q96GD4 whole entry): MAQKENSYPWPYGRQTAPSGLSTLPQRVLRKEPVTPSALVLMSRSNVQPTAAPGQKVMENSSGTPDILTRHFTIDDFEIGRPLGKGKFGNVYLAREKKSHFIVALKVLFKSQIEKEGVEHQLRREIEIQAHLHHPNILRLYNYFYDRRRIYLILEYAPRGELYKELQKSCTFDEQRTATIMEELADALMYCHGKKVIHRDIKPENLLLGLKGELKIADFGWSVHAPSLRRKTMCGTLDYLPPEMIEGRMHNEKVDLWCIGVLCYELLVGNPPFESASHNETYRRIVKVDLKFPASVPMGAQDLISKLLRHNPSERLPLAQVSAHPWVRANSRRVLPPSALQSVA

Leishmania braziliensis = test: Antileishmanial activity against amastigote stage of Leishmania braziliensis (MHOM/BR/75/M2903b) infected in mouse RAW264.7 cells assessed as reduction in parasitic proliferation measured by SYBR Green 1 dye based fluorescence assay; type: functional, organism-based
Procedure, shortened: (§2)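 RAW 264.7 macrophages seeded at 100,000 cells/well in DMEM with 10% heat-inactivated FBS, 24 h at 37 °C, 5% CO₂. Infected with plateau-phase promastigotes (parasite:macrophage 16:1) for 24 h. Compounds serially diluted, final 391 nM–100 μM. Amastigote viability read by SYBR Green I after lysis and 3 freeze-thaw cycles. IC50 by nonlinear regression against excipient-treated controls. Miltefosine reference.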

[4] = Selectivity index, ratio of CC50 for mouse RAW264.7 cells to IC50 for amastigote stage of Leishmania amazonensis (MHOM/BR/73/M2269) infected in mouse RAW264.7 cells; type: toxicity, cell-based; settings: read-out: Ratio CC50/IC50; procedure, shortened: as §1
Leishmania infantum = test: Antileishmanial activity against amastigote stage of Leishmania infantum (MHOM/FR/2008/LEM5700) infected in mouse RAW264.7 cells assessed as reduction in parasitic proliferation measured by SYBR Green 1 dye based fluorescence assay; type: functional, organism-based; settings: MHOM/FR/2008/LEM5700, RAW264.7; procedure, shortened: as §2
[5] = Selectivity index, ratio of CC50 for human MRC5 cells to IC50 for amastigote stage of Leishmania infantum (MHOM/FR/2008/LEM5700) infected in mouse RAW264.7 cells; type: toxicity, cell-based; settings: read-out: Ratio CC50/IC50; procedure, shortened: as §1
[6] = biological target: Dual specificity protein kinase CLK1 (Mus musculus, UniProt P22518); test: Inhibition of recombinant mouse CLK1 expressed in bacteria using GRSRSRSRSRSR as substrate in presence of ATP measured after 30 mins by ADP-Glo assay
Sequence of Dual specificity protein kinase CLK1 (P22518 whole entry): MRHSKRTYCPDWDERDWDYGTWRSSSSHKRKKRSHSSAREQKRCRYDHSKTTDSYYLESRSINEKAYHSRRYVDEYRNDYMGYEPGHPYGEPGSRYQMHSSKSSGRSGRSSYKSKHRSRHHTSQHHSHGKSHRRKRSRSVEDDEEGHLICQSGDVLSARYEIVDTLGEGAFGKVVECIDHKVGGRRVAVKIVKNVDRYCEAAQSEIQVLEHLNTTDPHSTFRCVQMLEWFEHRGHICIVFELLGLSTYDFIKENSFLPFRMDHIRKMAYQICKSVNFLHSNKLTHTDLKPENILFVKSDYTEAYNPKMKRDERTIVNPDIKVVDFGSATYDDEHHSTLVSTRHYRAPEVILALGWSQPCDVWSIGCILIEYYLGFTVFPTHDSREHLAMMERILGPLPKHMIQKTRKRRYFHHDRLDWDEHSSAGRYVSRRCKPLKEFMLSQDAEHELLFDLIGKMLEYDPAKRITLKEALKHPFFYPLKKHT

[7] = Selectivity index, ratio of CC50 for human MRC5 cells to IC50 for amastigote stage of Leishmania braziliensis (MHOM/BR/75/M2903b) infected in mouse RAW264.7 cells; type: toxicity, cell-based; settings: read-out: Ratio CC50/IC50; procedure, shortened: as §1
Leishmania amazonensis = test: Antileishmanial activity against amastigote stage Leishmania amazonensis (MHOM/BR/73/M2269) infected in mouse RAW264.7 cells assessed as reduction in parasitic proliferation measured by SYBR Green 1 dye based fluorescence assay; type: functional, organism-based; settings: MHOM/BR/73/M2269, RAW264.7; procedure, shortened: as §2
CDK2/Cyclin A2 = CDK2/Cyclin A2 (Homo sapiens, UniProt P24941); test: Inhibition of human CDK2/ cyclinA using histone H1 as substrate in presence of ATP measured after 30 mins by ADP-Glo assay; type: protein-complex assay
[8] = Toxicity against Galleria mellonella larva assessed as cuticular darkening at 50 mg/kg measured for 7 days; type: organism-based; settings: in vivo, 168 h, time 7 day
Procedure, shortened: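 G. mellonella larvae (6th stage, 260–320 mg), groups of ten. Injected in the 4th left pro-leg with 10 μL at 10–50 mg/kg; controls got PBS/DMSO (DMSO <40%). Kept in the dark at 37 °C. Survival and cuticular darkening scored daily for 7 days; death taken as no movement on stimulus. Kaplan-Meier with log-rank test; two independent experiments.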

Leishmania donovani = test: Antileishmanial activity against amastigote stage of Leishmania donovani (MHOM/ET/67/HU3) infected in mouse RAW264.7 cells assessed as reduction in parasitic proliferation measured by SYBR Green 1 dye based fluorescence assay; type: functional, organism-based; settings: MHOM/ET/67/HU3, RAW264.7; procedure, shortened: as §2
CDK9/cyclin T1 = CDK9/cyclin T1 (Homo sapiens, UniProt P50750); test: Inhibition of human recombinant CDK9/CyclinT expressed in baculovirus infected Sf9 cells using YSPTSPSYSPTSPSYSPTSPSKKK as substrate in presence of ATP measured after 30 mins by ADP-Glo assay
Sequence of CDK9/cyclin T1 (O60563 whole entry): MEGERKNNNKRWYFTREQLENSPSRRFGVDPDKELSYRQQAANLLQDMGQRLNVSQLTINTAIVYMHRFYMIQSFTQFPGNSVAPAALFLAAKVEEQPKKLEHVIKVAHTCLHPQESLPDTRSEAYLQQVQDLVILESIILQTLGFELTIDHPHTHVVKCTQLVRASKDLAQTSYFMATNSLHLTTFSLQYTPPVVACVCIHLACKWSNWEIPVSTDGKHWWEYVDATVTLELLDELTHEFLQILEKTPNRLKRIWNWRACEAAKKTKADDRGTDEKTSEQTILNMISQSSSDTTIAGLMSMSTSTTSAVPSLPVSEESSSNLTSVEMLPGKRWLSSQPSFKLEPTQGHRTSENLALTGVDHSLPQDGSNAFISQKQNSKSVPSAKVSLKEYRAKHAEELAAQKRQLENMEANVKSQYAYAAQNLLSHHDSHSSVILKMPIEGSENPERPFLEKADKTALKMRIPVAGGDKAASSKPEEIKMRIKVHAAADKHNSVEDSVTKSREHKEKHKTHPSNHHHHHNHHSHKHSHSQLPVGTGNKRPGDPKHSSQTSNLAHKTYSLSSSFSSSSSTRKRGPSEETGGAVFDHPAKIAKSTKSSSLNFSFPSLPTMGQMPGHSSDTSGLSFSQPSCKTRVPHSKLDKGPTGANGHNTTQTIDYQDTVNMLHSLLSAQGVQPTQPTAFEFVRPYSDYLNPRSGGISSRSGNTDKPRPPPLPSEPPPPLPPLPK
Sequence of CDK9/cyclin T1 (P50750 whole entry): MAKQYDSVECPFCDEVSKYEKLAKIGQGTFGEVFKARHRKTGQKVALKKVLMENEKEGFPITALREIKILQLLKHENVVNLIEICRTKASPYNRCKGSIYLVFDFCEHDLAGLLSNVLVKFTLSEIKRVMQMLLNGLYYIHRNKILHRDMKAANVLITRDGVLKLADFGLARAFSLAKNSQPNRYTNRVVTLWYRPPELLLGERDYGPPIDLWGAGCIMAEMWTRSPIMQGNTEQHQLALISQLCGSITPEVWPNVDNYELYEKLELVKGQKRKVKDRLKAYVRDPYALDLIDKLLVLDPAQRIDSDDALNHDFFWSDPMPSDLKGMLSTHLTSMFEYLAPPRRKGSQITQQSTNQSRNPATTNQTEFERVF

[9] = biological target: Cyclin-dependent kinase 5/CDK5 activator 1 (Homo sapiens, UniProt Q00535); test: Inhibition of human recombinant CDK5/ p25 expressed in bacterial expression system using histone H1 as substrate in presence of ATP measured after 30 mins by ADP-Glo assay
Sequence of Cyclin-dependent kinase 5/CDK5 activator 1 (Q00535 whole entry): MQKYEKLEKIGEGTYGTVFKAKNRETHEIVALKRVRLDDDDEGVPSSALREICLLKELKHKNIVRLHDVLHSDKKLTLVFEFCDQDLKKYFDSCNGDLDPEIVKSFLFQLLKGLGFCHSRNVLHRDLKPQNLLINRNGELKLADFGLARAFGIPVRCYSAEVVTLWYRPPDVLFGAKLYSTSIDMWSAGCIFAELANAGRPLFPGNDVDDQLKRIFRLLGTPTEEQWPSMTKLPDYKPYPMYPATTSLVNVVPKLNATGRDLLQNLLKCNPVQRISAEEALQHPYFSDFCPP
Sequence of Cyclin-dependent kinase 5/CDK5 activator 1 (Q15078 whole entry, further chain): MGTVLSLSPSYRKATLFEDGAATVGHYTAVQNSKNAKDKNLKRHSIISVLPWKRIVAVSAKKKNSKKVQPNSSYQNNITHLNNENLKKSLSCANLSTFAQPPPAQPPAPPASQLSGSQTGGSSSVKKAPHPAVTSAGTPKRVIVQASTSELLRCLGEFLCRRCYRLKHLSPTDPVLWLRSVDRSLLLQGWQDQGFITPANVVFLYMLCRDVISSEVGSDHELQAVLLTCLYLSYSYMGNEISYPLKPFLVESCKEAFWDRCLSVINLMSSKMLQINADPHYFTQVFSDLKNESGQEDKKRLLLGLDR

[10] = Selectivity index, ratio of CC50 for human MRC5 cells to IC50 for amastigote stage of Leishmania major (MHOM/IL/81/BNI) infected in BALB/c mouse peritoneal macrophages; type: toxicity; settings: read-out: Ratio CC50/IC50; procedure, shortened: as §1
[11] = Selectivity index, ratio of CC50 for mouse RAW264.7 cells to IC50 for amastigote stage of Leishmania donovani (MHOM/ET/67/HU3) infected in mouse RAW264.7 cells; type: toxicity, cell-based; settings: read-out: Ratio CC50/IC50; procedure, shortened: as §1
[12] = Cytotoxicity against mouse RAW264.7 cells assessed as reduction in cell growth measured after 48 hrs by SYBR Green 1 dye based fluorescence assay
Procedure, shortened: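 RAW 264.7 cells seeded at 100,000 cells/well in DMEM with 10% FBS, 24 h at 37 °C, 5% CO₂. Two-fold serial dilutions, final 49 nM–100 μM, for 48 h. Growth read by SYBR Green I. CC50 by nonlinear regression. Miltefosine reference; untreated cells as growth control.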

[13] = Selectivity index, ratio of CC50 for mouse RAW264.7 cells to IC50 for amastigote stage of Leishmania braziliensis (MHOM/BR/75/M2903b) infected in mouse RAW264.7 cells; type: toxicity, cell-based; settings: read-out: Ratio CC50/IC50; procedure, shortened: as §1
Leishmania major = test: Antileishmanial activity against amastigote stage of Leishmania major (MHOM/IL/81/BNI) infected in BALB/c mouse peritoneal macrophages assessed as reduction in parasitic proliferation measured after 4 days by MayGrunwald-Giemsa stain based microscopic method; type: functional, organism-based; settings: Peritoneal macrophage, 96 h
Procedure, shortened: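 BALB/c peritoneal macrophages on glass slides, 1.5×10⁵ cells/mL in RPMI 1640 with 15% FBS, 24 h attachment. Infected with stationary-phase promastigotes (1.5×10⁶/mL) for 24 h at 37 °C, 5% CO₂. Washed, then exposed 4 days to 100, 10, 1, 0.1 μM (DMSO ≤1% final). Methanol-fixed, May-Grunwald-Giemsa stained, amastigotes counted in 100 macrophages per duplicate well. IC50 from amastigotes/macrophage. Run twice.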

[14] = Selectivity index, ratio of CC50 for mouse RAW264.7 cells to IC50 for amastigote stage of Leishmania major (MHOM/IL/81/BNI) infected in BALB/c mouse peritoneal macrophages; type: toxicity; settings: read-out: Ratio CC50/IC50; procedure, shortened: as §1
[15] = Cytotoxicity against human MRC5 cells assessed as reduction in cell viability measured after 96 hrs by resazurin assay; type: cell-based
Procedure, shortened: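 Human MRC-5 fibroblasts grown in RPMI 1640 with 10% FBS. Exposed to 100, 10 and 1 μM in triplicate for 96 h. Then 10 μL of 700 μM resazurin added for 4 h and fluorescence read. Value is the mean of triplicates.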

[16] = Selectivity index, ratio of CC50 for human MRC5 cells to IC50 for amastigote stage of Leishmania amazonensis (MHOM/BR/73/M2269) infected in mouse RAW264.7 cells; type: toxicity, cell-based; settings: read-out: Ratio CC50/IC50; procedure, shortened: as §1
[17] = Selectivity index, ratio of CC50 for mouse RAW264.7 cells to IC50 for amastigote stage of Leishmania infantum (MHOM/FR/2008/LEM5700) infected in mouse RAW264.7 cells; type: toxicity, cell-based; settings: read-out: Ratio CC50/IC50; procedure, shortened: as §1

## CN(C)c1nccn2c(-c3ccncc3)c(-c3ccc(F)cc3)nc12
[1]
  selectivity ratio: 36.5
[2]
  inhibition (INH): Not Active
[3]
  inhibition (INH): Not Active
Aurora kinase B
  inhibition (INH): Not Active
Leishmania braziliensis
  IC50: 57.9 µM
[4]
  selectivity ratio: 1.5
Leishmania infantum
  IC50: 12.8 µM
[5]
  selectivity ratio: 7.8
[6]
  IC50: > 10 µM
[7]
  selectivity ratio: 1.7
Leishmania amazonensis
  IC50: 28.4 µM
CDK2/Cyclin A2
  IC50: > 10 µM
[8]
  Activity: Non-Toxic
Leishmania donovani
  IC50: 2.74 µM
CDK9/cyclin T1
  IC50: > 10 µM
[9]
  IC50: > 10 µM

## CN(C)c1nccn2c(-c3cncnc3)c(-c3ccc(F)cc3)nc12
[2]
  inhibition (INH): Not Active
[3]
  inhibition (INH): Not Active
Aurora kinase B
  inhibition (INH): Not Active
Leishmania braziliensis
  IC50: 22.8 µM
Leishmania infantum
  IC50: > 50 µM
[6]
  IC50: > 10 µM
[7]
  selectivity ratio: 4.4
Leishmania amazonensis
  IC50: > 50 µM
CDK2/Cyclin A2
  IC50: > 10 µM
[8]
  Activity: Non-Toxic
Leishmania donovani
  IC50: > 50 µM
CDK9/cyclin T1
  IC50: > 10 µM
[9]
  IC50: > 10 µM

## CN(C)c1nccn2c(-c3cnn(C)c3)c(-c3ccc(F)cc3)nc12
[1]
  selectivity ratio: 78.7
[2]
  inhibition (INH): Not Active
[3]
  inhibition (INH): Not Active
Aurora kinase B
  inhibition (INH): Not Active
Leishmania braziliensis
  IC50: > 25 µM
[4]
  selectivity ratio: 0.6
Leishmania infantum
  IC50: 2.6 µM
[5]
  selectivity ratio: 38.5
[6]
  IC50: > 10 µM
[7]
  selectivity ratio: 4
Leishmania amazonensis
  IC50: > 25 µM
CDK2/Cyclin A2
  IC50: > 10 µM
[8]
  Activity: Non-Toxic
Leishmania donovani
  IC50: 1.27 µM
CDK9/cyclin T1
  IC50: > 10 µM
[9]
  IC50: > 10 µM

## CN(C)c1nccn2c(-c3ccc4[nH]ncc4c3)c(-c3ccc(F)cc3)nc12
[1]
  selectivity ratio: 2
[2]
  inhibition (INH): Not Active
[3]
  inhibition (INH): Not Active
Aurora kinase B
  inhibition (INH): Not Active
Leishmania braziliensis
  IC50: > 12.5 µM
[4]
  selectivity ratio: 0.6
Leishmania infantum
  IC50: 12.9 µM
[5]
  selectivity ratio: 2
[6]
  IC50: > 10 µM
[7]
  selectivity ratio: 2
Leishmania amazonensis
  IC50: > 12.5 µM
CDK2/Cyclin A2
  IC50: > 10 µM
[8]
  Activity: Non-Toxic
Leishmania donovani
  IC50: > 12.5 µM
CDK9/cyclin T1
  IC50: > 10 µM
[9]
  IC50: > 10 µM

## CCCCCCCCCCCCCCCCOP(=O)([O-])OCC[N+](C)(C)C [MILTEFOSINE]
[10]
  selectivity ratio: 25.5
[1]
  selectivity ratio: 20.1
Leishmania braziliensis
  IC50: 8.33 µM
[4]
  selectivity ratio: 10.2
Leishmania infantum
  IC50: 2.96 µM
[5]
  selectivity ratio: 12.4
[11]
  selectivity ratio: 23.5
[7]
  selectivity ratio: 4.4
[12]
  CC50 at 48 h: 43 µM
[13]
  selectivity ratio: 5.2
Leishmania amazonensis
  IC50: 4.22 µM
Leishmania major
  IC50: 1.44 µM
[14]
  selectivity ratio: 29.9
Leishmania donovani
  IC50: 1.83 µM
[15]
  CC50 at 96 h: 36.8 µM
[16]
  selectivity ratio: 8.7
[17]
  selectivity ratio: 14.5
